Active and inactive are the calls of the source. The calls are words filed in the database; no cut-off is given here.
Columns and labels:
NCI-H460 = test: Induction of ROS accumulation in human NCI-H460 cells measured upto 20 uM after 42 to 48 hrs by DCFH-DA staining based flow cytometric analysis; assay type: functional, cell-based; settings: time 42-48 hrs
Outline: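 NCI-H460 cells exposed 42 h or 48 h. Cells suspended in 1% BSA DPBS, loaded with DCFH-DA (0.2 µL of 10 mM stock per 200 µL) for 30 min in the dark, washed, analyzed by flow cytometry. DCF fluorescence expressed as percentage relative to untreated control from histograms, ≥3 replicates.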

[1] = Cytotoxicity against HUVEC transfected with OE overexpressing Glut1assessed as decrease in cell viability incubated for 72 hrs by MTT assay; assay type: toxicity, cell-based; settings: human, HUVEC cells transfected with OE overexpressing Glut1
Outline: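 HUVEC kept in DMEM with 10% FBS, made to overexpress Glut-1 (OE) or carry vector (OE V) by lentiviral infection and puromycin selection for 14 days, with Western blot check. Seeded at 4000 cells/well, treated over a concentration range or DMSO for 72 h, then MTT at 570 nm. IC50 taken from at least three replicates.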

MDA-MB-231 = test: Cytotoxicity against human MDA-MB-231 cells incubated for 72 hrs by MTT assay; assay type: functional, cell-based; settings: MDA-MB-231, 72 h
Outline: (§1)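 Cells seeded at 4000/well, incubated overnight, then exposed to a range of concentrations, or DMSO vehicle, for 72 h. MTT (5 mg/mL solution) added for 4 h and formazan dissolved in DMSO. Absorbance read at 570 nm, and IC50 derived from the curves. Tumor lines were grown in RPMI 1640; HUVEC, HaCaT and LO2 were grown in DMEM, each with 10% FBS at 37 °C and 5% CO2.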

NCI-H1975 = test: Cytotoxicity against human NCI-H1975 cells incubated for 72 hrs by MTT assay; assay type: functional, cell-based; settings: NCI-H1975, 72 h; outline: as §1
[2] = Toxicity in BALB/c nude mouse xenografted with human NCI-H1975 cells assessed as reduction of cytoplasmic nuclei at 2 mg/kg administered ip, qd for 2 weeks; settings: in vivo, 336 h

Question: Which Activity (NCI-H460) does the source give for `CC(C)[C@]12O[C@H]1[C@@H]1O[C@]13[C@]1(O[C@H]1C[C@H]1C4=C(CC[C@@]13C)C(=O)OC4)[C@@H]2OC(=O)CCC(=O)O[C@H]1C(O)O[C@H](CO)[C@@H](O)[C@@H]1O` (stereo not given in full) here?
Answer: The Activity was “Active”.

Question: What about the IC50 at 72 h [1] of the same compound?
Answer: Its IC50 at 72 h is 3170 nM.

Question: And the IC50 (MDA-MB-231)?
Answer: The IC50 was 1970 nM.

Question: What about the IC50 (NCI-H1975) of the same compound?
Answer: Its IC50 is 2040 nM.

Question: And the Activity [2]?
Answer: The Activity was “Toxic”.
